The source made the active and inactive calls. The rule behind the calls is not given here.
Assays:
Canis familiaris = experiment: Drug metabolism in dog assessed as taurine conjugated metabolite formation at 0.5 mg/kg, iv or 2 mg/kg, po administered via gavage by LC-MS/MS analysis; format: ADME, organism-based, Canis lupus familiaris; settings: in vivo
Procedure, shortened: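 Plasma samples were taken from the dog PK studies. The IV solution was 20% PEG300, 5% solutol and 75% carbonate buffer pH = 8. The PO suspension was 0.5% methylcellulose, 0.5% Tween80 and 99% water. Samples were screened for taurine- and glycine-conjugated metabolites and for the acylglucuronide.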

[1] = Clearance in rat at 3 mg/kg, iv by LC-MS/MS analysis; format: ADME, organism-based; settings: in vivo
Procedure, shortened: (§1)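 Rats were dosed IV as a solution in 75% PEG300:25% D5W, or orally as a suspension in 0.5% methylcellulose, 0.5% Tween80 and 99% water.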

[2] = Half life in mouse at 5 mg/kg, iv by LC-MS/MS analysis; format: ADME, organism-based; settings: in vivo
Procedure, shortened: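 Single IV dose given as a solution. Mouse and rat received it in 75% PEG300:25% D5W. Dog received it in 20% PEG300, 5% solutol and 75% carbonate buffer pH = 8. Plasma was sampled for PK parameters.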

[3] = Cmax in Sprague-Dawley rat at 0.3 mg/kg, po qd administered via gavage measured on day 11 by LC-MS/MS analysis; format: ADME, organism-based; design: dose 0.3 mg/kg, route oral; settings: in vivo
[4] = Cmax in Sprague-Dawley rat at 0.1 mg/kg, po qd administered via gavage measured on day 1 by LC-MS/MS analysis; format: ADME, organism-based; design: dose 0.1 mg/kg, route oral; settings: in vivo
[5] = Cmax in Sprague-Dawley rat at 3 mg/kg, po qd administered via gavage measured on day 1 by LC-MS/MS analysis; format: ADME, organism-based; design: dose 3 mg/kg, route oral; settings: in vivo
[6] = Drug uptake in Sprague-Dawley rat plasma at 0.3 mg/kg, po qd administered via gavage measured 7 hrs post last dose on day 14 by LC-MS/MS analysis; format: ADME, organism-based
Rattus norvegicus [7] = experiment: In vivo agonist activity at FXR in po dosed Sprague-Dawley rat assessed as reduction in serum triglyceride level administered once daily for 14 days measured 24 hrs post last dose; format: functional, organism-based
Rattus norvegicus [8] = experiment: In vivo agonist activity at FXR in po dosed Sprague-Dawley rat assessed as induction of SHP mRNA level in liver administered once daily for 14 days measured 7 hrs post last dose on day 14 by qPCR analysis; format: functional
Rattus norvegicus [9] = experiment: Dose normalized AUC (0 to 24 hrs) in Sprague-Dawley rat at 0.003 mg/kg, po qd administered via gavage measured on day 1 by LC-MS/MS analysis; format: ADME, organism-based; settings: in vivo
[10] = Oral bioavailability in rat at 10 mg/kg administered via gavage by LC-MS/MS analysis; format: ADME, organism-based; settings: in vivo; procedure, shortened: as §1
Rattus norvegicus [11] = experiment: Dose normalized AUC (0 to 24 hrs) in Sprague-Dawley rat at 0.003 mg/kg, po qd administered via gavage measured on day 11 by LC-MS/MS analysis; format: ADME, organism-based; settings: in vivo
Rattus norvegicus [12] = experiment: Drug metabolism in rat assessed as taurine conjugated metabolite formation at 3 mg/kg, iv or 1 mg/kg, po administered via gavage by LC-MS/MS analysis; format: ADME, organism-based; settings: in vivo
[13] = Drug uptake in Sprague-Dawley rat plasma at 0.003 mg/kg, po qd administered via gavage measured 1 hr post last dose on day 14 by LC-MS/MS analysis; format: ADME, organism-based
Rattus norvegicus [14] = experiment: In vivo agonist activity at FXR in po dosed Sprague-Dawley rat assessed as induction of BSEP mRNA level in liver administered as single dose measured 7 hrs post dose by qPCR analysis
Rattus norvegicus [15] = experiment: In vivo agonist activity at FXR in po dosed Sprague-Dawley rat assessed as induction of SHP mRNA level in ileum administered once daily for 14 days measured 7 hrs post last dose on day 14 by qPCR analysis; format: functional
[16] = Drug uptake in Sprague-Dawley rat liver at 0.1 mg/kg, po qd administered via gavage measured 1 hr post last dose on day 14 by LC-MS/MS analysis; format: ADME, organism-based; settings: read-out: Drug uptake
Procedure, shortened: (§2)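 Drug concentration in liver was quantified from tissue homogenates, so these are total levels. Unbound liver concentration was not determined.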

[17] = AUC (0 to 24 hrs) in Sprague-Dawley rat at 0.3 mg/kg, po qd administered via gavage measured on day 1 by LC-MS/MS analysis; format: ADME, organism-based; design: dose 0.3 mg/kg, time < 24 hr, route oral; settings: in vivo
[18] = Drug uptake in Sprague-Dawley rat plasma at 3 mg/kg, po qd administered via gavage measured 7 hrs post last dose on day 14 by LC-MS/MS analysis; format: ADME, organism-based
[19] = AUC in rat at 1 mg/kg, po administered via gavage by LC-MS/MS analysis; format: ADME, organism-based; settings: in vivo
Procedure, shortened: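 Single oral dose given as a suspension in 0.5% methylcellulose, 0.5% Tween80 and 99% water. Doses were 10 mg/kg in mouse, 1 mg/kg in rat and 2 mg/kg in dog.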

[20] = Drug uptake in Sprague-Dawley rat plasma at 1 mg/kg, po qd administered via gavage measured 1 hr post last dose on day 14 by LC-MS/MS analysis; format: ADME, organism-based
[21] = AUC (0 to 24 hrs) in Sprague-Dawley rat at 0.003 mg/kg, po qd administered via gavage measured on day 1 by LC-MS/MS analysis; format: ADME, organism-based; design: time < 24 hr, dose 0.003 mg/kg, route oral; settings: in vivo
[22] = Terminal half life in rat at 3 mg/kg, iv by LC-MS/MS analysis; format: ADME, organism-based; settings: in vivo, read-out: beta t1/2 (converted); procedure, shortened: as §1
Rattus norvegicus [23] = experiment: In vivo agonist activity at FXR in Sprague-Dawley rat assessed as induction of SHP mRNA level in ileum at 0.01 mg/kg, po qd for 14 days measured 7 hrs post last dose on day 14 by qPCR analysis; format: functional, organism-based
[24] = Drug uptake in Sprague-Dawley rat plasma at 0.01 mg/kg, po qd administered via gavage measured 1 hr post last dose on day 14 by LC-MS/MS analysis; format: ADME, organism-based
Rattus norvegicus [25] = experiment: Dose normalized AUC (0 to 24 hrs) in Sprague-Dawley rat at 0.3 mg/kg, po qd administered via gavage measured on day 11 by LC-MS/MS analysis; format: ADME, organism-based; settings: in vivo
Mus musculus = experiment: Drug metabolism in mouse assessed as taurine conjugated metabolite formation at 5 mg/kg, iv or 10 mg/kg, po administered via gavage by LC-MS/MS analysis; format: ADME, organism-based; settings: in vivo
[26] = Drug uptake in Sprague-Dawley rat liver at 0.1 mg/kg, po qd administered via gavage measured 7 hrs post last dose on day 14 by LC-MS/MS analysis; format: ADME, organism-based; settings: read-out: Drug uptake; procedure, shortened: as §2
[27] = Volume of distribution at steady state in dog at 0.5 mg/kg, iv or 2 mg/kg, po administered via gavage by LC-MS/MS analysis; format: ADME, organism-based, Canis lupus familiaris; settings: in vivo, read-out: Vdss
Procedure, shortened: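 IV dosing used a solution in 75% PEG300:25% D5W for mouse and rat, and a solution in 20% PEG300, 5% solutol, 75% carbonate buffer pH 8 for dog. PO dosing used a suspension in 0.5% methylcellulose, 0.5% Tween80, 99% water for all three species.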

[28] = Cmax in Sprague-Dawley rat at 1 mg/kg, po qd administered via gavage measured on day 11 by LC-MS/MS analysis; format: ADME, organism-based; design: dose 1 mg/kg, route oral; settings: in vivo

Question: What does the source list for O=C(O)c1cc(F)c2nc(N3C4CCC3CC(OCc3c(-c5ccccc5OC(F)(F)F)noc3C3CC3)C4)sc2c1 (stereo not given)?
Answer: Drug metabolism (Canis familiaris): Metabolite_Notdetected; clearance [1]: 9 to 9.3 mL/min/kg; half-life [2]: 2.6 h; Cmax [3]: 14.8 nM; Cmax [4]: 4.6 nM; Cmax [5]: 172 nM; concentration at 7 h [6]: 13.8 nM; Activity (Rattus norvegicus [7]): Dose-dependent effect; ED50 (Rattus norvegicus [8]): 0.02 mg/kg; AUC/dose (Rattus norvegicus [9]): 668 nM·h; bioavailability [10]: 20%; AUC/dose (Rattus norvegicus [11]): 756 nM·h; Drug metabolism (Rattus norvegicus [12]): Metabolite_Notdetected; concentration at 1 h [13]: 0.2 nM; Activity (Rattus norvegicus [14]): Dose-dependent effect; ED50 (Rattus norvegicus [15]): 0.01 mg/kg; concentration at 1 h [16]: 27.4 nM; AUC(0-t) at 24 h [17]: 0.117 µM·h; concentration at 7 h [18]: 115 nM; AUC [19]: 0.307 µM·h; concentration at 1 h [20]: 16.4 nM; AUC(0-t) at 24 h [21]: 0.002 µM·h; half-life [22]: 3.7 h; Activity (Rattus norvegicus [23]): Active; concentration at 1 h [24]: 0.37 nM; AUC/dose (Rattus norvegicus [25]): 633 nM·h; Drug metabolism (Mus musculus): Metabolite_Notdetected; concentration at 7 h [26]: 45 nM; Vd [27]: 0.46 L/kg; Cmax [28]: 43.1 nM

— ChEMBL document CHEMBL4028903 (J Med Chem, 2017)
